# Assay outcomes from PubChem.
# Only a selection was taken, and hits are over-represented in it overall.
# INS promoter act – TRM-6 insulin promoter activation | activation, % at 2 µM | 130,000 compounds, 0.81% hits | AID 1296 | TRM-6 cells (human fetal islet line), insulin promoter eGFP reporter, imaging; plate-scaled: unstimulated 0, stimulated control 100;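 active = activation at 2 µM above a set limit, confirmed on inspection of the cell images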;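 note: share of cells whose green reporter signal exceeds an intensity cutoff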
#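 Assay system: TRM-6 insulin promoter–eGFP reporter cells / Input: 1,000 cells per well / Medium: Low-glucose (5.5 mM) medium with tamoxifen / Also added: tamoxifen inducer, 0.75 µM, in seeding medium / Timing: overnight tamoxifen, then two-day compound incubation at 37 °C / Signal: automated fluorescence imaging of paraformaldehyde-fixed, Hoechst-counterstained cells, green channel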
# Hits are given with their value; n = inactive.
SMILES,INS promoter act
CCC(C)(C)NC(=O)CN(Cc1ccc2c(c1)OCO2)C(=O)CCC(=O)Nc1ccccn1,n
Cc1ccc(C(=O)Nc2ccc3nc(C)sc3c2)s1,562
Cn1c(SCC(=O)N(C2CCCCC2)C2CCCCC2)nnc1-c1cccs1,n
COc1ccc2c(c1)c(C(O)CN1CCC(Cc3ccccc3)CC1)c(C)n2C (centres undefined),n
COc1cccc(C(=O)NCCC2=CCCCC2)c1,n
COc1cc(N2CCCC2)c(OC)cc1/C=C1/NC(=S)NC1=O,n
CCc1nnc(NC(=O)Cc2ccc(OCc3c(C)noc3C)cc2)s1,n
CS(=O)(=O)N1N=C(c2cccs2)CC1c1ccco1 (centres undefined),n
CCOc1ccc(OCC)c(S(=O)(=O)NCc2cccnc2)c1,n
COc1ccc(Cl)cc1NC(=O)CSc1nnc(Cn2c(=O)sc3ccccc32)n1C,n
N/C(=N\OC(=O)CCCOc1ccccc1)c1ccncc1,n
c1ccc(-c2nn3nnnc3c3ccccc23)cc1,n
Cc1ccc(/C=C/C(=O)OCc2nc(N)nc(Nc3ccccc3C)n2)o1,n
Cc1cc(N2CCCCCC2)nc2ccc(F)cc12,n
OC(COc1cccc(OCC(O)CN2CCOCC2)c1)CN1CCOCC1 (centres undefined),n
COC(=O)c1sc(NC(=O)C2CCCO2)c(C(=O)OC)c1C (centres undefined),427.8
CCCCC/C(=N\NC(=O)CCC(=O)NCc1ccccc1)c1ccccc1,371
CSc1cccc(NC(=O)CSc2ccc(C)cc2)c1,n
CNC(=S)N(Cc1cccs1)Cc1cc2cc(OC)c(OC)cc2[nH]c1=O,n
COc1ccc(S(=O)(=O)Nc2ccccc2C)cc1,n
CCOC(=O)N1CCN(C(=O)CCNS(=O)(=O)c2ccc3c(c2)c(=O)n(C)c(=O)n3C)CC1,292.9
O=C(c1cc(-c2ccccc2)on1)N1CCN(Cc2ccc3c(c2)OCO3)CC1,n
O=C(Nc1cc(S(=O)(=O)N2CCCC2)ccc1OCC(F)(F)F)c1ccc(F)cc1,n
O=C(CCCCCN1C(=O)CCC1=O)Nc1ccc2c(c1)OCO2,475
N#CC1=C(N)C(C#N)(C#N)C(c2cccnc2)C2CN(C(=O)OCc3ccccc3)CC=C12 (centres undefined),n
SMILES,INS promoter act
C=CCn1c(-c2ccc(Cl)cc2)cnc1SC(C)C(=O)NC(N)=O (centres undefined),357.1
Cc1nn(Cc2ccc(Cl)cc2)c(C)c1NC(=O)CCCn1nc([N+](=O)[O-])c(Cl)c1C,n
O=S(=O)(c1ccccc1F)N(Cc1ccco1)Cc1nnc(-c2ccccc2Br)o1,n
O=C(Nc1cccc(Cl)c1)c1ccc(-n2cncn2)c([N+](=O)[O-])c1,n
Cc1ccc(N=Nc2ccc(O)c3ncccc23)cc1,n
CCCCNC(=O)NS(=O)(=O)c1ccc(C(=O)OC)o1,n
CCCNC(=O)CN(CCc1ccccc1)S(C)(=O)=O,92.9
CCc1nc(N)c(C#N)c(-c2ccc(OC)c(OC)c2)c1C,83.3
Cc1ccc(C2OC(=O)c3ccccc32)cc1 (centres undefined),n
O=C1CCC([N+](=O)[O-])C(c2cccc(Cl)c2Cl)N1 (centres undefined),n
Cn1c(CN2CCN(C(=O)c3ccc(F)cc3)CC2)nc2cc([N+](=O)[O-])ccc21,n
Cn1c(Cn2c(=O)sc3ccccc32)nnc1SCC(=O)Nc1ccccc1,n
Cc1ccc(NC(=O)c2cc(S(=O)(=O)c3ccccc3)ccc2Cl)cc1,n
COc1ccc(F)cc1S(=O)(=O)N1CCCC(C)C1 (centres undefined),n
CCCC(=O)Nc1ccccc1NC(=O)CN(C)S(=O)(=O)c1ccccc1,n
Cc1ccc(S(=O)(=O)N(CC(=O)NN=C2CCN(C)CC2)c2ccc(C(C)C)cc2)cc1,n
COc1cc2c(cc1OC)C1=C(C#N)CC/C(=N\S(=O)(=O)c3cccc(Cl)c3)N1CC2,86.8
CCn1c(SCc2nc3ccccc3[nH]2)nnc1-c1cccs1,n
COc1cc2c(cc1OC)-c1cc(OCc3ccccc3Cl)nc(=O)n1CC2,n
CCN1CCN(c2nc(Nc3cccc(C)c3)nc(N)c2[N+](=O)[O-])CC1,n
CC(C)(C)NC(=O)/C(=C\c1ccccc1F)NC(=O)c1ccc([N+](=O)[O-])cc1,n
CC(C)(C)c1nnc(NC(=O)Cc2ccc(Br)cc2)s1,n
CCOC(=O)c1cccc(N2C(=O)c3ccccc3S2(=O)=O)c1,n
CCCSc1nnc(Cn2c(=O)sc3ccccc32)n1C,n
O=S(=O)(NCCSc1nnc(-c2ccco2)n1-c1ccccc1)c1ccccc1,n
SMILES,INS promoter act
CS(=O)(=O)c1ccc2nc(NC(NC(=O)c3ccco3)(C(F)(F)F)C(F)(F)F)sc2c1,n
CCOc1ccc(N2C(=O)/C(=C/c3cccs3)N(C)C2=S)cc1,n
CC(=O)Nc1ccc2c(c1)C(C)(C)C(C)N2C (centres undefined),n
Cc1ccc2nc(-c3ccc(NC(=O)C4CCCO4)cc3)[nH]c2c1 (centres undefined),n
CCn1c(=O)n(CC(=O)Nc2cc(OC)ccc2OC)c(=O)c2ccccc21,600.0
CCOc1cc(S(=O)(=O)Nc2ccc(Cl)cn2)ccc1Cl,n
CCOC(=O)N1CCC(=NNC(=O)c2cc3ccccc3cc2O)CC1,n
CCOC(=O)c1cc2ccccc2n1CCN(CC)CC,78
O=[N+]([O-])c1cccc(/C=N/Nc2nc(N3CCCCC3)nc(N3CCCCC3)n2)c1,n
Cc1ccc(-n2c3c(c(=O)[nH]c2=S)C(C(F)(F)F)(C(F)(F)F)NC(=O)N3)cc1,n
CC(=O)C(=Nc1ccccc1Cl)NNc1ccc(Cl)cc1,n
O=[N+]([O-])c1ccc(Cl)c(/C=N/NC(=S)Nc2ccccc2)c1,n
Cc1cccc(C)c1NC(=O)C1(NC(=O)C2CCCN2C(=O)OC(C)(C)C)CCCCC1 (centres undefined),171.4
NS(=O)(=O)c1ccc(CNS(=O)(=O)c2cc(C(=O)O)ccc2Cl)cc1,n
NC(=O)C1(N2CCCCC2)CCN(C(=O)CSc2nc3ccccc3o2)CC1,n
CCOC(=O)N1CCN(C(=O)C2CCN(S(=O)(=O)c3ccc(OC)cc3)CC2)CC1,n
Cc1ccccc1NC(=O)c1cccc(C(F)(F)F)c1,n
C=CCn1c(CCCNC(=O)c2ccccc2OC)nc2ccccc21,n
CC1(C)CC(=O)C2=C(C1)N(Cc1ccccc1)C(=O)C2(NC(=O)C(C)(C)C)C(F)(F)F (centres undefined),n
O=[N+]([O-])c1ccc(N2CCN(S(=O)(=O)c3ccc4ccccc4c3)CC2)cc1NCC1CCCO1 (centres undefined),n
CC(Oc1ccc(Cl)cc1Cl)C(=O)NC1CCSC1=O (centres undefined),n
CCOc1ccc(S(=O)(=O)NCC(=O)N(C)Cc2cccnc2)cc1,79
CCn1c(CC(=O)Nc2ccccc2)nnc1SCC(=O)Nc1ccccc1C(=O)OC,n
O=C(c1ccc(-n2cnnn2)cc1)N1CCCCC1,n
O=C(CSCc1ccc(Cl)cc1)Nc1ccc2c(c1)OCCO2,n
SMILES,INS promoter act
COC(=O)C(CCSC)NC(=O)CNS(=O)(=O)c1ccc(Cl)cc1 (centres undefined),n
CCOc1ccc(NC(=O)CCNS(=O)(=O)c2ccc3c(c2)c(=O)n(C)c(=O)n3C)cc1,n
CCn1nnc(-c2ccccc2NS(=O)(=O)c2ccc(S(=O)(=O)N(C)C3CCCCC3)cc2)n1,n
COCc1cc(C)nc(OCC(=O)N/N=C\c2cc(C)n(-c3cccc(C(F)(F)F)c3)c2C)c1C#N,n
CCOc1ccc(Cl)cc1CSc1ncn[nH]1,n
c1ccc(C2(c3ccccc3)OCC(Cn3cncn3)O2)cc1 (centres undefined),n
COc1ccc(OC)c(CNC(=O)C2CCN(S(C)(=O)=O)CC2)c1,n
